Experimental data pooled from the literature.
TYK2 JH2: Non-receptor tyrosine-protein kinase TYK2, JH2 (TYK2, Homo sapiens, UniProt P29597)
TYK2 JH1: Non-receptor tyrosine-protein kinase TYK2, JH1 (TYK2, Homo sapiens, UniProt P29597)
TYK2: Non-receptor tyrosine-protein kinase TYK2 (TYK2, Homo sapiens, UniProt P29597)

CC(=O)N1CCC(c2ccc(C(=O)NC3=NCCN3)cc2C(F)(F)F)CC1  remaining binding (TYK2 JH2; cell-free assay; competition with immobilised ligand; 1 µM): 100%
CN(C)c1ncc(F)c(-c2cnn3ncccc23)n1  remaining binding (TYK2 JH1; cell-free assay; competition with immobilised ligand; 1 µM): 87%
CC(=O)c1c(NS(C)(=O)=O)c2cc(-c3ccc(Cl)cc3)c(-c3ccc(Cl)cc3Cl)nc2n(C)c1=O  remaining binding (TYK2 JH2; cell-free assay; competition with immobilised ligand; 1 µM): 89%
O=C(c1ccc(Nc2ncc(Cl)c(-c3cc4ccccc4s3)n2)cc1)N1CCC(N2CCCC2)CC1  remaining binding (TYK2 JH2; binding; competition with immobilised ligand; 1 µM): 0.1%
FC(F)(F)Oc1cccc(-c2cnc3ccc(-c4ccncc4)nn23)c1  remaining binding (TYK2 JH1; binding; competition with immobilised ligand; 5 µM): 53%
CN(C)c1nccc(-c2cnn3ncccc23)n1  remaining binding (TYK2 JH1; cell-free assay; competition with immobilised ligand; 1 µM): 51%
O=C(NCC1CCOCC1)c1n[nH]cc1NC(=O)c1c(F)cccc1F  remaining binding (TYK2 JH2; binding; competition with immobilised ligand; 1 µM): 59%
O=C(NCCCN1CCOCC1)c1ccc(Nc2ncc(Cl)c(-c3ccc(Cl)s3)n2)cc1  remaining binding (TYK2 JH1; binding; competition with immobilised ligand; 1 µM): 26%
Cc1c[nH]c2nccc(Oc3c(F)cc(Nc4cc(Cl)nc(N)n4)cc3F)c12  remaining binding (TYK2 JH2; cell-free assay; competition with immobilised ligand; 0.1 µM): 89%
c1cncc(-c2cccc(Nc3nccc(NC4CCCCC4)n3)c2)c1  remaining binding (TYK2 JH1; binding; competition with immobilised ligand; 10 µM): 0.2%
CC(C)(C)c1ccc(-c2nc(CBr)nn2-c2cccc(O)c2)cc1  remaining binding (TYK2; cell-free assay; competition with immobilised ligand; 10 µM): 62%
C[C@H](c1ccc(F)cc1)N(Cc1cccc(C(=O)O)c1)C(=O)c1cnc2ccccc2c1  remaining binding (TYK2 JH2; cell-free assay; competition with immobilised ligand; 1 µM): 92%
COc1cnc(Nc2cccc(S(N)(=O)=O)c2)nc1N1CCN(c2ccccc2)CC1  remaining binding (TYK2 JH1; binding; competition with immobilised ligand; 1 µM): 53%
F[C@@H]1CCN(c2nccc(-c3cnn4ncccc34)n2)C1  remaining binding (TYK2; binding; 1 µM): 100%
COc1cnc(Nc2cccc(S(N)(=O)=O)c2)nc1N1CCN(c2ccccc2)C(=O)C1  remaining binding (TYK2 JH2; binding; competition with immobilised ligand; 1 µM): 13%
N[C@H]1CCN(c2nccc(-c3cnn4ncccc34)n2)C1  remaining binding (TYK2; binding; 1 µM): 78%
COc1ncc2cc3ccccc3nc2c1C#N  remaining binding (TYK2 JH2; cell-free assay; competition with immobilised ligand; 5 µM): 99%
C[C@@H]1CN(c2ccc3ncc(-c4ccc5[nH]nc(C6CC6)c5c4)n3n2)C[C@H](C)O1  remaining binding (TYK2; binding; competition with immobilised ligand; 0.5 µM): 100%
CN(C)c1nccc(-c2cnc3ncccn23)n1  remaining binding (TYK2; binding; 1 µM): 82%
CN1CCN(c2ccc(Nc3nccc(-c4cccc([N+](=O)[O-])c4)n3)cc2C(F)(F)F)CC1  remaining binding (TYK2; binding; 10 µM): 0%
O=C(Nc1c[nH]nc1C(=O)NC1CCNCC1)c1cc(F)cc(F)c1  remaining binding (TYK2 JH1; binding; competition with immobilised ligand; 1 µM): 100%
COc1ccnn2ncc(-c3ccnc(N(C)C)n3)c12  remaining binding (TYK2; binding; 1 µM): 68%
Cc1cnc(Nc2ccc(C(=O)N3CCC(N4CCCC4)CC3)cc2)nc1-c1cc2ccccc2s1  remaining binding (TYK2 JH2; binding; competition with immobilised ligand; 1 µM): 0%
CCN1CCN(Cc2ccc(C(=O)Nc3ccc(C)c(Oc4ccc5c(c4)CC(=O)N5)c3)cc2C(F)(F)F)CC1  remaining binding (TYK2 JH1; binding; competition with immobilised ligand; 1 µM): 100%
O=C(c1ccc(Nc2ncc(Cl)c(-c3ccc(Cl)s3)n2)cc1)N1CCC(N2CCCC2)CC1  remaining binding (TYK2 JH1; binding; competition with immobilised ligand; 1 µM): 25%
CNC(=O)[C@@H]1CC[C@@H](n2c(-c3ccc4cnccc4c3)nc3ccc(C(=O)NCc4cccc(C(N)=O)c4)cc32)C1  remaining binding (TYK2 JH2; binding; competition with immobilised ligand; 1 µM): 100%
Nc1ncc2c(n1)-c1c([nH]c3ccc(C#CC4CC4)cc13)CCCC2  remaining binding (TYK2 JH1; binding; competition with immobilised ligand; 1 µM): 86%
Cc1noc([C@H]2C[C@@H](c3ccc(C(F)(F)F)cc3)CN(C(=O)N3CCS(=O)(=O)C3)C2)n1  remaining binding (TYK2 JH1; cell-free assay; competition with immobilised ligand; 1 µM): 100%
O=C(c1ccc(Nc2nccc(-c3cc4ccccc4s3)n2)cc1)N1CCC(N2CCCC2)CC1  remaining binding (TYK2 JH2; binding; competition with immobilised ligand; 1 µM): 0.1%
CC(=O)Nc1c(C(C)=O)c(=O)n(C)c2nc(-c3ccc(Cl)cc3Cl)c(-c3ccc(Cl)cc3)cc12  remaining binding (TYK2 JH2; cell-free assay; competition with immobilised ligand; 1 µM): 100%
O=C(NCCCN1CCOCC1)c1ccc(Nc2nccc(-c3cc4ccccc4s3)n2)cc1  remaining binding (TYK2 JH2; binding; competition with immobilised ligand; 1 µM): 0%
C[C@H](NC(=O)c1cnc2n1[C@](C)(Cc1ccc(C#N)cc1)C(=O)N2c1cc(Cl)c(F)c(Cl)c1)C(=O)NC1(c2ccccn2)CC1  remaining binding (TYK2 JH2; cell-free assay; competition with immobilised ligand; 1 µM): 100%
c1cnn2ncc(-c3ccnc(N4CCC45COC5)n3)c2c1  remaining binding (TYK2; binding; 1 µM): 66%
COc1ccc2cc(OCC3(C(=O)O)CN(C(=O)c4ccc(F)cc4)C3)ccc2c1  remaining binding (TYK2 JH2; cell-free assay; competition with immobilised ligand; 1 µM): 100%
CN(CCCC(F)(F)F)c1nccc(-c2cnn3ncccc23)n1  remaining binding (TYK2 JH1; cell-free assay; competition with immobilised ligand; 1 µM): 100%
